# Laboratory results reported in ChEMBL document CHEMBL1136635, “Modification of the N-terminus of peptidomimetic protein tyrosine phosphatase 1B (PTP1B) inhibitors: identification of analogues with cellular activity” (Bioorg Med Chem Lett, 2003).
# Square brackets hold non-standard residues; d marks the D form. Peptide text beside a SMILES is read from it. sY = N[C@@H](Cc1ccc(OS(=O)(=O)O)cc1)C(=O)O; Nle = CCCC[C@H](N)C(=O)O
# Molecular target: T1, Tyrosine-protein phosphatase non-receptor type 1 (Homo sapiens) (UniProt P18031)
# T1 sequence (whole entry): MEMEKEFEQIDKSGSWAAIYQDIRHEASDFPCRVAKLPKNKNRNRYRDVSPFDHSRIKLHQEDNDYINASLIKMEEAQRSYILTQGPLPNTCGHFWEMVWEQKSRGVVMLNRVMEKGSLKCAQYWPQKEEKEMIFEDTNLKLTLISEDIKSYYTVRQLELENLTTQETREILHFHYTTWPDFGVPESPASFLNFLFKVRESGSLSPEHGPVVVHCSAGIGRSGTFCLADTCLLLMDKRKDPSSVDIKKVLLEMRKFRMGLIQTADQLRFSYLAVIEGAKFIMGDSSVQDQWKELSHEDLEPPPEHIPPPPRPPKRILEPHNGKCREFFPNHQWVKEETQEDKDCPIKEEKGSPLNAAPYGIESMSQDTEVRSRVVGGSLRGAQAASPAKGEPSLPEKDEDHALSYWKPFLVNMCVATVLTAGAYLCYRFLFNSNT
# Assay: Inhibitory activity against human protein tyrosine phosphatase 1B (PTP1B) at a concentration of 10 uM
# In short: (§1)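 Purified recombinant human enzyme constructs; PTP1B is a C-terminally truncated soluble form, tested alongside LAR and SHP-2. Activity is read as the initial rate of p-nitrophenyl phosphate (pNPP) hydrolysis and reported as percent inhibition. PTP1B is tested at 100, 10 and 1 µM, or 10 and 1 µM in the salicylate series; LAR and SHP-2 at 100 µM.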
row,Structure (SMILES),inhibition [%]
1,CCCCCNC(=O)[C@H](Cc1ccc(OCC(=O)O)c(C(=O)O)c1)NC(=O)[C@H](Cc1ccccc1)NC(=O)Cc1ccc(C(F)(F)F)cc1,85
2,CCCCCNC(=O)[C@H](Cc1ccc(OCC(=O)O)c(C(=O)O)c1)NC(=O)[C@H](Cc1ccccc1)NC(=O)CCc1ccccc1,74
3,CCCCCNC(=O)[C@H](Cc1ccc(OCC(=O)O)c(C(=O)O)c1)NC(=O)[C@H](Cc1ccccc1)NC(=O)Cc1ccc(OC)cc1,87
4,CCCCCNC(=O)[C@H](Cc1ccc(OCC(=O)O)c(C(=O)O)c1)NC(=O)[C@H](Cc1ccccc1)NC(=O)Cn1nnnc1S,91

# Molecular target: T1, Tyrosine-protein phosphatase non-receptor type 1 (Homo sapiens)
# Assay: Inhibitory activity against human protein tyrosine phosphatase 1B (PTP1B) at a concentration of 1 uM
# In short: as §1
row,Structure (SMILES),inhibition [%]
1,CCCCCNC(=O)[C@H](Cc1ccc(OCC(=O)O)c(C(=O)O)c1)NC(=O)[C@H](Cc1ccccc1)NC(=O)Cc1ccc(C(F)(F)F)cc1,39
2,CCCCCNC(=O)[C@H](Cc1ccc(OCC(=O)O)c(C(=O)O)c1)NC(=O)[C@H](Cc1ccccc1)NC(=O)CCc1ccccc1,22
3,CCCCCNC(=O)[C@H](Cc1ccc(OCC(=O)O)c(C(=O)O)c1)NC(=O)[C@H](Cc1ccccc1)NC(=O)Cc1ccc(OC)cc1,46
4,CCCCCNC(=O)[C@H](Cc1ccc(OCC(=O)O)c(C(=O)O)c1)NC(=O)[C@H](Cc1ccccc1)NC(=O)Cn1nnnc1S,57

# Molecular target: Receptor-type tyrosine-protein phosphatase F (Homo sapiens) (UniProt P10586)
# Sequence (P10586 whole entry): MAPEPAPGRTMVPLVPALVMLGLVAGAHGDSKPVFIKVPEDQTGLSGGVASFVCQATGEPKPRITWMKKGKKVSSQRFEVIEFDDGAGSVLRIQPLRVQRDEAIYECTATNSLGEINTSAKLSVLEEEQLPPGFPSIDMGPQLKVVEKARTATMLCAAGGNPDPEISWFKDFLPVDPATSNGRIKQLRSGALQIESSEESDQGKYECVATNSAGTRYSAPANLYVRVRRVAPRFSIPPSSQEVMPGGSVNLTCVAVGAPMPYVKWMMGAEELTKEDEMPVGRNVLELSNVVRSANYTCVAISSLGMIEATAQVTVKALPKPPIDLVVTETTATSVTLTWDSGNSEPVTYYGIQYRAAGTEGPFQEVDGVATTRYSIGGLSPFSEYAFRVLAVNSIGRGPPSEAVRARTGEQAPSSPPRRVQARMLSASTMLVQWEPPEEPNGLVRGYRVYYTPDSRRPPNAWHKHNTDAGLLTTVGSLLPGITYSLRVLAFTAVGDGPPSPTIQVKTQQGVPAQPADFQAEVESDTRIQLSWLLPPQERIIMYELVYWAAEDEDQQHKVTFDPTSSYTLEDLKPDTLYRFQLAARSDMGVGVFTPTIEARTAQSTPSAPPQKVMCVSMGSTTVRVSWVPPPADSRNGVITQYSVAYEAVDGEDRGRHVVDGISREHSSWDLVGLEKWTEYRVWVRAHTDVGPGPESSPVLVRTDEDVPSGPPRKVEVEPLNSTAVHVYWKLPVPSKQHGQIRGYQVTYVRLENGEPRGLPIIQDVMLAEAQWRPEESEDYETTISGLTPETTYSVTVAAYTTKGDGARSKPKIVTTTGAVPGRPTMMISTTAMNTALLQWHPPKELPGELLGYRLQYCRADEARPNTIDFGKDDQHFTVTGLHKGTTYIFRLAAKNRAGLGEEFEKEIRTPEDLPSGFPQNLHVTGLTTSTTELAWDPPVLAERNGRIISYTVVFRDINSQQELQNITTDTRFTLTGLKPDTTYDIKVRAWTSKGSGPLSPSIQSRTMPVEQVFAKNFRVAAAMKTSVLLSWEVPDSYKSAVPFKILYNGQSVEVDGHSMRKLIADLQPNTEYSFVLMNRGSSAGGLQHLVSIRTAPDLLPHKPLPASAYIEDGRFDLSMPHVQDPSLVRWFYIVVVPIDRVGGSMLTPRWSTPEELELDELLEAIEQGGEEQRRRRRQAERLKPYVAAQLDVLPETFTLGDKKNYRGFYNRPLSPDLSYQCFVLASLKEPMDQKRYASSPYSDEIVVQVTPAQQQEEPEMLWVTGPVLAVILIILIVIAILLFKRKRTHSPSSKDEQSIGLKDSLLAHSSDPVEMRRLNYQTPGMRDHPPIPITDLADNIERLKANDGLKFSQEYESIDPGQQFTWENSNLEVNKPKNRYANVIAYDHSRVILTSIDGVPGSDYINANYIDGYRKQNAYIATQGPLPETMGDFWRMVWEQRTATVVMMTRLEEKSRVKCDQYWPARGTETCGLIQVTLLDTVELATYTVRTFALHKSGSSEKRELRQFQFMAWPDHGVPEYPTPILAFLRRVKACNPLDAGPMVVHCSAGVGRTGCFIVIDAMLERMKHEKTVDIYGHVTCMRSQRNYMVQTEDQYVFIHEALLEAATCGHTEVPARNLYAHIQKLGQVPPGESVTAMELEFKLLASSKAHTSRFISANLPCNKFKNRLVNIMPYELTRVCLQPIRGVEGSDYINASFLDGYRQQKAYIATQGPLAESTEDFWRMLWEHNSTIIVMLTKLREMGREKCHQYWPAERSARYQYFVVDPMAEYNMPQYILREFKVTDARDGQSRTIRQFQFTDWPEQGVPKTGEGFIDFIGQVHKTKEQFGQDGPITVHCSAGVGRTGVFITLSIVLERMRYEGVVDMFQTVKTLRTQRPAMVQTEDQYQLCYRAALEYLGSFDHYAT
# Assay: Inhibitory activity against phosphatase (LAR) at a concentration of 100 uM
# In short: as §1
row,Structure (SMILES),inhibition [%]
1,CCCCCNC(=O)[C@H](Cc1ccc(OCC(=O)O)c(C(=O)O)c1)NC(=O)[C@H](Cc1ccccc1)NC(=O)Cc1ccc(C(F)(F)F)cc1,0
2,CCCCCNC(=O)[C@H](Cc1ccc(OCC(=O)O)c(C(=O)O)c1)NC(=O)[C@H](Cc1ccccc1)NC(=O)CCc1ccccc1,0
3,CCCCCNC(=O)[C@H](Cc1ccc(OCC(=O)O)c(C(=O)O)c1)NC(=O)[C@H](Cc1ccccc1)NC(=O)Cc1ccc(OC)cc1,5
4,CCCCCNC(=O)[C@H](Cc1ccc(OCC(=O)O)c(C(=O)O)c1)NC(=O)[C@H](Cc1ccccc1)NC(=O)Cn1nnnc1S,0

# Tested on: not listed separately
# Assay: Uptake of 2-DOG (2-deoxyglucose) into L6 myocytes in the presence of half-maximal concentration of insulin at 100 uM
# Type: functional, Rattus norvegicus
# In short: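 L6 myotubes are exposed to compound at 100 µM with 10 nM insulin, a dose eliciting about 50% of maximal uptake. The initial rate of 2-[3H]deoxyglucose uptake is measured, with L-[14C]glucose marking extracellular space, and normalized to recovered lysate protein. Net insulin-dependent transport with inhibitor is expressed as a percent of that without inhibitor.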
row,Structure (SMILES),Control Uptake [%]
1,CCCCCNC(=O)[C@H](Cc1ccc(OCC(=O)O)c(C(=O)O)c1)NC(=O)[C@H](Cc1ccccc1)NC(=O)Cc1ccc(C(F)(F)F)cc1,130
2,CCCCCNC(=O)[C@H](Cc1ccc(OCC(=O)O)c(C(=O)O)c1)NC(=O)[C@H](Cc1ccccc1)NC(=O)CCc1ccccc1,136
3,CCCCCNC(=O)[C@H](Cc1ccc(OCC(=O)O)c(C(=O)O)c1)NC(=O)[C@H](Cc1ccccc1)NC(=O)Cc1ccc(OC)cc1,141
4,CCCCCNC(=O)[C@H](Cc1ccc(OCC(=O)O)c(C(=O)O)c1)NC(=O)[C@H](Cc1ccccc1)NC(=O)Cn1nnnc1S,89

# Molecular target: T2, Tyrosine-protein phosphatase non-receptor type 1 (Homo sapiens, UniProt P18031)
# T2 sequence (P18031 whole entry): T1 sequence (whole entry)
# Assay: Inhibitory activity against human protein tyrosine phosphatase 1B (PTP1B)
# In short: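 Ki against a C-terminally truncated, soluble recombinant human PTP1B. Initial rates of pNPP hydrolysis are measured, and the Ki is computed by the Cornish-Bowden direct linear method.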
row,Structure (SMILES),Ki [nM]
1,CCCCCNC(=O)[C@H](Cc1ccc(OCC(=O)O)c(C(=O)O)c1)NC(=O)[C@H](Cc1ccccc1)NC(=O)Cc1ccc(C(F)(F)F)cc1,590
2,CCCCCNC(=O)[C@H](Cc1ccc(OCC(=O)O)c(C(=O)O)c1)NC(=O)[C@H](Cc1ccccc1)NC(=O)CCc1ccccc1,1400
3,CCCCCNC(=O)[C@H](Cc1ccc(OCC(=O)O)c(C(=O)O)c1)NC(=O)[C@H](Cc1ccccc1)NC(=O)Cc1ccc(OC)cc1,670
4,CCCCCNC(=O)[C@H](Cc1ccc(OCC(=O)O)c(C(=O)O)c1)NC(=O)[C@H](Cc1ccccc1)NC(=O)Cn1nnnc1S,700

# Continued, values first:
row,Ki [nM],Structure (SMILES)
1,220,CCCCCNC(=O)[C@H](Cc1ccc(OCC(=O)O)c(C(=O)O)c1)NC(=O)[C@H](Cc1ccccc1)NC(=O)CCC(=O)O
2,5000,CCCC[C@H](NC(=O)[C@H](Cc1ccc(OS(=O)(=O)O)cc1)NC(=O)[C@H](CC(=O)O)NC(C)=O)C(N)=O (Ac-Asp-[sY]-[Nle]-NH2)

# Molecular target: T3, Tyrosine-protein phosphatase non-receptor type 11 (Homo sapiens) (UniProt Q06124)
# T3 sequence (whole entry): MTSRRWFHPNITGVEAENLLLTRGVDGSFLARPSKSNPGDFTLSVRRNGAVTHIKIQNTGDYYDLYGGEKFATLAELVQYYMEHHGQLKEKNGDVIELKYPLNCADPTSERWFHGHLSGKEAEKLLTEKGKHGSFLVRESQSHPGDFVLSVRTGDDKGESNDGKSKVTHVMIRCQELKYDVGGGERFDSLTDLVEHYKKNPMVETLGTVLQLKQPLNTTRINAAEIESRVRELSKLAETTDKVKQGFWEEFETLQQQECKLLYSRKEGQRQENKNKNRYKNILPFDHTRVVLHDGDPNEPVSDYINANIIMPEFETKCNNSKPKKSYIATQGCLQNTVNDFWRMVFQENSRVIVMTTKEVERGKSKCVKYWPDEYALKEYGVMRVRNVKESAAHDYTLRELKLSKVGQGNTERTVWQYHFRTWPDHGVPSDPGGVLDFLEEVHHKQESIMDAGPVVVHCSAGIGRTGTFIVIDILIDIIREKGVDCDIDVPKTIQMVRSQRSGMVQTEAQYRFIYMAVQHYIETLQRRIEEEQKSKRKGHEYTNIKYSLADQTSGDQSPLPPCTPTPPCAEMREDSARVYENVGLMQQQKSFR
# Assay: Inhibition of recombinant human phosphatase (SHP-2) at a concentration of 100 uM
# In short: as §1
row,Structure (SMILES),inhibition [%]
1,CCCCCNC(=O)[C@H](Cc1ccc(OCC(=O)O)c(C(=O)O)c1)NC(=O)[C@H](Cc1ccccc1)NC(=O)Cc1ccc(C(F)(F)F)cc1,28
2,CCCCCNC(=O)[C@H](Cc1ccc(OCC(=O)O)c(C(=O)O)c1)NC(=O)[C@H](Cc1ccccc1)NC(=O)CCc1ccccc1,12
3,CCCCCNC(=O)[C@H](Cc1ccc(OCC(=O)O)c(C(=O)O)c1)NC(=O)[C@H](Cc1ccccc1)NC(=O)Cc1ccc(OC)cc1,25
4,CCCCCNC(=O)[C@H](Cc1ccc(OCC(=O)O)c(C(=O)O)c1)NC(=O)[C@H](Cc1ccccc1)NC(=O)Cn1nnnc1S,10
